According to publication PMC3835729 (Biochemistry, 2013):
Each block holds one compound with its values, some of them ahead of it.

Legend:
[1] = target: T1, human histidine triad nucleotide binding protein 1 (hHint1) (Homo sapiens, UniProt P49773); test: stopped-flow fluorescence, burst; assay type: biochemical; conditions: 20 mM HEPES, 1 mM MgCl2, pH 7.2, 25 °C; pre-steady state
Outline: (§1)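 Recombinant WT human Hint1 (E. coli BB2, AMP-agarose, desalted) was loaded at 5 μM in one syringe, with substrate in 20 mM HEPES, 1 mM MgCl2, pH 7.2 in the other. Substrate was phosphoramidate (5-60 μM) or acyl adenylate (5-40 μM). Equal volumes were mixed at 25°C. Fluorescence used excitation at 280 nm and a 320 nm cutoff. The burst rate came from a single exponential plus linear term, and Kadenylyl from a nonlinear fit versus [S]. Six experiments were averaged.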

[2] = target: T1, human histidine triad nucleotide binding protein 1 (hHint1); test: stopped-flow catalytic trapping with TpAd; assay type: biochemical
Outline: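 Wild-type human Hint1, expressed in E. coli hinT-disrupted strain BB2 and purified on AMP-agarose, at 5 μM in one stopped-flow syringe. It was pre-incubated 10 min with the test compound (0-5000 μM) and then mixed with the tryptamine-releasing phosphoramidate substrate (40 μM). Indole fluorescence was read with excitation at 280 nm through a 320 nm cutoff filter. Test-compound absorbance was kept within 5%.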

[3] = target: T1, human histidine triad nucleotide binding protein 1 (hHint1); test: tryptophan fluorescence titration
[4] = target: T1, human histidine triad nucleotide binding protein 1 (hHint1); test: stopped-flow fluorescence, burst; assay type: biochemical; conditions: 20 mM HEPES, 1 mM MgCl2, pH 7.2, 25 °C; pre-steady state; remark: listed apart in the source
Outline: as §1

T1 sequence (P49773 2-126): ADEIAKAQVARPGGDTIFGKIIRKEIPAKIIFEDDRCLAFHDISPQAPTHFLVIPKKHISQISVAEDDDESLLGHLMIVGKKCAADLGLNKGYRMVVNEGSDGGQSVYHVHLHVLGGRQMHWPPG

K^adenylyl [1]: 5 ± 1 µM
Structure (SMILES): Nc1ncnc2c1ncn2[C@@H]1O[C@H](COP(=O)(O)OC(=O)CCc2c[nH]c3ccccc23)[C@@H](O)[C@H]1O [AIPA]

Ki [2]: ~200 µM
Kd [3]: 200 µM
Structure (SMILES): Nc1ncnc2c1ncn2[C@@H]1O[C@H](COP(=O)(O)O)[C@@H](O)[C@H]1O [AMP]

K^adenylyl [4]: 13 ± 2 µM
Structure (SMILES): Nc1ncnc2c1ncn2[C@@H]1O[C@H](COP(=O)(O)NCCc2c[nH]c3ccccc23)[C@@H](O)[C@H]1O [TpAd]
